Measurements as given in ChEMBL document CHEMBL2203050, “Synthesis, evaluation and structure-activity relationships of triazine dimers as novel antiviral agents” (Bioorg Med Chem Lett, 2012).
pEC50: −log10 of the molar value. Active and inactive are the calls of the source. The rule behind the calls is not given here.

Assays:
[1] = Selectivity index, ratio of CC50 for human TZM-b1 cells to EC50 for HIV1; type: toxicity, cell-based; conditions: read-out: Ratio CC50/EC50
[2] = Cytotoxicity against human TZM-b1 cells; type: cell-based
[3] = tested on: Human immunodeficiency virus 1; assay: Antiviral activity against HIV1 infected in human TZM-b1 cells; type: functional, organism-based; conditions: Human immunodeficiency virus 1, TZM-b1
[4] = tested on: Human immunodeficiency virus 1; assay: Antiviral activity against HIV1 assessed as inhibition of viral p24 antigen production treated every 1 hr for 12 hrs by ELISA based time-of-drug addition assay; type: functional, organism-based
Summary of the method: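 TZM-bl cells (2 × 10⁴ per well) were infected with virus at 0.4 MOI, with or without compound, for 1 h. Unbound virus was washed off and fresh medium was added, with or without compound. Compound at 50–500 × EC₅₀ was then added each hour over 12 h. p24 was measured by in-house antigen-capture ELISA at 24 h, giving a single replication round. Cells plus medium and cells plus virus served as controls.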

[5] = tested on: Human immunodeficiency virus 1; assay: Antiviral activity against HIV1 Ba-L harboring reverse transcriptase V106A mutant; type: functional, organism-based; conditions: Human immunodeficiency virus 1, Ba-L
[6] = tested on: Human immunodeficiency virus 1; assay: Antiviral activity against HIV1 harboring reverse transcriptase VI829 L100I, K103N mutant; type: functional, organism-based
[7] = tested on: Human immunodeficiency virus 1; assay: Antiviral activity against HIV1 harboring reverse transcriptase VI829/Y181C mutant; type: functional, organism-based
[8] = tested on: Human immunodeficiency virus 1; assay: Ratio of EC50 for HIV1 Ba-L harboring reverse transcriptase V106A mutant to EC50 for wild type HIV1 Ba-L; type: functional
[9] = tested on: Human immunodeficiency virus 1; assay: Antiviral activity against HIV1 harboring reverse transcriptase VI829 mutant; type: functional, organism-based
[10] = tested on: Human immunodeficiency virus 1; assay: Antiviral activity against wild type HIV1 Ba-L; type: functional, organism-based; conditions: Human immunodeficiency virus 1, Ba-L
[11] = tested on: Human immunodeficiency virus 1; assay: Ratio of EC50 for HIV1 harboring reverse transcriptase VI829/Y181C mutant to EC50 for wild type HIV1 VI829
[12] = tested on: Human immunodeficiency virus 1; assay: Ratio of EC50 for HIV1 harboring reverse transcriptase VI829 L100I, K103N mutant to EC50 for wild type HIV1 VI829

Row | Structure (SMILES) | selectivity ratio [1] | CC50 [2] [nM] | pEC50 [3] | inhibition [4] | pEC50 [5] | pEC50 [6] | pEC50 [7] | Ratio EC50 [8] | pEC50 [9] | pEC50 [10] | Ratio EC50 [11] | Ratio EC50 [12]
1 | Cc1cc(C)c(Nc2nc(Nc3ccc(C#N)cc3)nc(Nc3ccc(Nc4nc(Nc5ccc(C#N)cc5)nc(Nc5c(C)cc(C)cc5C)n4)cc3)n2)c(C)c1 | > 588 | > 100000 | 6.77 | – | – | – | – | – | – | – | – | –
2 | Cc1cc(C)c(Nc2ccnc(Nc3ccc(C#N)cc3)n2)c(C)c1 [DAPIVIRINE] | 1440 | 2880 | – | Active | 8.60 | < 6.00 | 7.97 | 1.3 | 8.70 | 8.70 | 5.4 | >500
